Results reported in ChEMBL document CHEMBL1143169, “Highly water-soluble prodrugs of anthelmintic benzimidazole carbamates: synthesis, pharmacodynamics, and pharmacokinetics” (J Med Chem, 2008).
Values belong to the molecule of their own block, whether it stands above or below them. The source made the active and inactive calls. The calls are words filed in the database; no cut-off is given here.

Experiments:
[1] = Tmax in pig at 5.0 mg/kg, po; assay type: ADME, organism-based, Sus scrofa; set-up: dose 5 mg/kg, route oral; details: in vivo
How it was run: (§1)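 Swine received a single oral dose of 5.0 mg/kg, given as an aqueous solution or suspension. Plasma levels of fenbendazole, fenbendazole sulfoxide and fenbendazole sulfone were measured over time. Cmax, Tmax and AUC were derived for each analyte.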

Sus scrofa [2] = assay: Tmax in pig at 5.0 mg/kg, po assessed as fenbendazole sulfone level; assay type: ADME, organism-based; set-up: dose 5 mg/kg, route oral; details: in vivo; how it was run: as §1
Sus scrofa [3] = assay: Cmax in pig at 5.0 mg/kg, po assessed as fenbendazole sulfoxide level; assay type: ADME, organism-based; set-up: dose 5 mg/kg, route oral; details: in vivo; how it was run: as §1
Sus scrofa [4] = assay: AUC in pig at 5.0 mg/kg, po assessed as fenbendazole sulfoxide level; assay type: ADME, organism-based, Plasma; set-up: dose 5 mg/kg, route oral; details: in vivo; how it was run: as §1
Sus scrofa [5] = assay: AUC in pig at 5.0 mg/kg, po assessed as fenbendazole sulfone level; assay type: ADME, organism-based, Plasma; set-up: dose 5 mg/kg, route oral; details: in vivo; how it was run: as §1
Sus scrofa [6] = assay: Cmax in pig at 5.0 mg/kg, po assessed as fenbendazole sulfone level; assay type: ADME, organism-based; set-up: dose 5 mg/kg, route oral; details: in vivo; how it was run: as §1
[7] = Cmax in pig at 5.0 mg/kg, po; assay type: ADME, organism-based, Sus scrofa; set-up: dose 5 mg/kg, route oral; details: in vivo; how it was run: as §1
Sus scrofa [8] = assay: Tmax in pig at 5.0 mg/kg, po assessed as fenbendazole sulfoxide level; assay type: ADME, organism-based; set-up: dose 5 mg/kg, route oral; details: in vivo; how it was run: as §1
[9] = AUC in pig at 5.0 mg/kg, po; assay type: ADME, organism-based, Sus scrofa; set-up: dose 5 mg/kg, route oral; details: plasma; how it was run: as §1
Sus scrofa [10] = assay: Cmax in pig at 6.8 mg/kg, po; details: in vivo
[11] = Aqueous solubility at pH 7.4; assay type: physicochemical
Sus scrofa [12] = assay: (§2) Tmax in pig at 6.8 mg/kg, po assessed as sodium (2-(methoxycarbonyl)-5-(phenylsulphonyl)-1H-benzo[d]imidazol-1-yl)methyl phosphate level; assay type: ADME, organism-based; set-up: dose 6.8 mg/kg, route oral; details: in vivo
Sus scrofa [13] = assay: as §2; assay type: ADME, organism-based; set-up: dose 6.8 mg/kg, route oral; details: in vivo; remark: listed apart in the source
Oesophagostomum dentatum [14] = assay: Anthelmintic activity against Oesophagostomum dentatum infected pig assessed as reduction in fecal egg shedding; assay type: functional
Sus scrofa [15] = assay: (§3) AUC in pig at 6.8 mg/kg, po assessed as sodium (2-(methoxycarbonyl)-5-(phenylsulphonyl)-1H-benzo[d]imidazol-1-yl)methyl phosphate level; assay type: ADME, organism-based, Plasma; set-up: dose 6.8 mg/kg, route oral; details: in vivo
[16] = Aqueous stability of the compound; assay type: physicochemical; details: buffer
How it was run: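 The compound was dissolved in water at 50 mM and held at pH 5 and at pH 9 for 8 h at room temperature. Remaining intact compound was measured by UV-HPLC.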

Sus scrofa [17] = assay: Cmax in pig at 6.8 mg/kg, po assessed as sodium (2-(methoxycarbonyl)-5-(phenylsulphonyl)-1H-benzo[d]imidazol-1-yl)methyl phosphate; assay type: ADME, organism-based; set-up: dose 6.8 mg/kg, route oral; details: in vivo
Sus scrofa [18] = assay: as §3; assay type: ADME, organism-based, Plasma; set-up: dose 6.8 mg/kg, route oral; details: in vivo; remark: listed apart in the source
Oesophagostomum dentatum [19] = assay: Anthelmintic activity against Oesophagostomum dentatum infected pig assessed as worm burden reduction; assay type: functional

Tmax [1]: 5.4 h | Tmax (Sus scrofa [2]): 34 h | Cmax (Sus scrofa [3]): 1.09 µg/mL | AUC (Sus scrofa [4]): 35 µg·h/mL | AUC (Sus scrofa [5]): 12.73 µg·h/mL | Cmax (Sus scrofa [6]): 0.38 µg/mL | Cmax [7]: 50 ng/mL | Tmax (Sus scrofa [8]): 17 h | AUC [9]: 310 ng·h/mL
Compound: COC(=O)Nc1nc2ccc(Sc3ccccc3)cc2[nH]1 [FENBENDAZOLE]

Cmax (Sus scrofa [10]): 1.41 µg/mL | solubility [11]: 130 mM | Tmax (Sus scrofa [12]): 36 h | Tmax (Sus scrofa [13]): 15 h | AUC (Sus scrofa [15]): 31.15 µg·h/mL | Stability [16]: > 8 h | Cmax (Sus scrofa [17]): 0.78 µg/mL | AUC (Sus scrofa [18]): 58.77 µg·h/mL
Compound: COC(=O)Nc1nc2cc(Sc3ccccc3)ccc2n1COP(=O)([O-])O.[Na+]
Activity (Oesophagostomum dentatum [14]): Active | Activity (Oesophagostomum dentatum [19]): Active

Compound: COC(=O)Nc1nc2cc(Sc3ccccc3)ccc2[nH]1
Activity (Oesophagostomum dentatum [14]): Active | Activity (Oesophagostomum dentatum [19]): Active

solubility [11]: > 50 mM | Stability [16]: > 8 h
Compound: CCCSc1ccc2c(c1)nc(NC(=O)OC)n2COP(=O)([O-])O.[Na+]

solubility [11]: > 50 mM | Stability [16]: > 8 h
Compound: COC(=O)Nc1nc2cc(C(=O)c3ccccc3)ccc2n1COP(=O)([O-])O.[Na+]

solubility [11]: > 50 mM | Stability [16]: > 8 h
Compound: COC(=O)Nc1nc2cc([S+]([O-])c3ccccc3)ccc2n1COP(=O)([O-])O.[Na+] (stereo unspecified)

solubility [11]: > 50 mM | Stability [16]: > 8 h
Compound: COC(=O)Nc1nc2cc(C(=O)c3ccc(F)cc3)ccc2n1COP(=O)([O-])O.[Na+]

solubility [11]: > 50 mM | Stability [16]: > 8 h
Compound: CCCCc1ccc2c(c1)nc(NC(=O)OC)n2COP(=O)([O-])O.[Na+]
